Data on twelve molecules can be found in ChEMBL document CHEMBL1150285, “Combination of non-natural D-amino acid derivatives and allophenylnorstatine-dimethylthioproline scaffold in HIV protease inhibitors have high efficacy in mutant HIV” (J Med Chem, 2008).

Molecules are shown by their SMILES.

In data set [1] the test system is Human immunodeficiency virus 1. Put plainly: Antiviral activity against HIV1 3B in presence of 10% fetal calf serum and alpha1 acid glycoprotein. Format: functional, organism-based. The conditions noted are these: Human immunodeficiency virus 1, 3B.
Data set [2] has as its target Protease (Human immunodeficiency virus 1) (UniProt Q9YQ12). The conditions noted are these: at 1 nM.
Data set [3] is described as follows: Selectivity index, ratio of CC50 for human MT4 cells to EC50 for HIV1 3B. The conditions noted are these: MT4 cells.
Data set [4] deals with Human immunodeficiency virus 1. The experiment in a line: Ratio of EC50 for nelfinavir-resistant HIV1 NL432 to EC50 for wild-type HIV1 NL432. In kind it is functional.
A further data set concerns the target Protease (Human immunodeficiency virus 1, UniProt Q9YQ12). Put plainly: Inhibition of HIV1 protease. Summed up: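 HIV-1 protease (2 µg/mL stock in pH 5.5 acetate buffer) was mixed with test compound (10 nM solution in DMSO) in MES-NaOH buffer, pH 5.5, containing DTT, EDTA and NaCl. The mixture was preincubated 5 min at 37 °C, then started with substrate H-Lys-Ala-Arg-Val-Tyr*Phe(p-NO₂)-Glu-Ala-Nle-NH₂. After 60 min at 37 °C, the reaction was stopped with 1N HCl.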

The nature of data set [5]: Cytotoxicity against human MT4 cells by MTT assay. In kind it is cell-based.
Data set [6] has as its system Human immunodeficiency virus 1. The experiment in a line: Antiviral activity against HIV1 3B in human MT4 cells assessed as inhibition of viral-induced cytopathic effect by MTT method. In kind it is functional, organism-based. Particulars: Human immunodeficiency virus 1, 3B.
For data set [7], the system named is Human immunodeficiency virus 1. The experiment in a line: Antiviral activity against nelfinavir-resistant HIV1 NL432. Format: functional, organism-based. Particulars: Human immunodeficiency virus 1, NL432.
In data set [8] the test system is Human immunodeficiency virus 1. The experiment in a line: Antiviral activity against HIV1 3B in presence of 10% fetal calf serum. Format: functional, organism-based. Particulars: Human immunodeficiency virus 1, 3B.
Data set [9] concerns Human immunodeficiency virus 1. The experiment in a line: Antiviral activity against wild type HIV1 NL432. Particulars: Human immunodeficiency virus 1, NL432. Format: functional, organism-based.
Data set [10] deals with Human immunodeficiency virus 1. Put plainly: microbe, parasite or virus in culture. Format: functional, organism-based. Particulars: Human immunodeficiency virus 1, NL432.
Data set [11] relates to Human immunodeficiency virus 1. The experiment in a line: microbe, parasite or virus in culture. In kind it is functional, organism-based. The conditions noted are these: Human immunodeficiency virus 1, NL432. The source holds these as a separate data set.

Protease, sequence (Q9YQ12 whole entry): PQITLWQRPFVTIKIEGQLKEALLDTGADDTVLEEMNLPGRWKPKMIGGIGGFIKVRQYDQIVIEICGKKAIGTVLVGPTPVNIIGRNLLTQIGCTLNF
Protease (Human immunodeficiency virus 1), sequence (Q9YQ12 as listed by the source): as the sequence (Q9YQ12 whole entry) above

As for `COc1ccc(CSC[C@@H](NC(C)=O)C(=O)N[C@@H](Cc2ccccc2)[C@H](O)C(=O)N2CSC(C)(C)[C@H]2C(=O)NCc2ccccc2C)cc1`, the EC50 in data set [1] worked out at 89 nM. Also, the inhibition in data set [2] came to 87%. In addition, the selectivity ratio in [3] turned out to be 1300. Further, the “Ratio EC50” value in [4] amounted to 0.14. Moreover, inhibition at Protease was half-maximal at 0.18 nM (IC50).

In [2], `CC(=O)N[C@H](CS(=O)(=O)c1ccc2ccccc2c1)C(=O)N[C@@H](Cc1ccccc1)[C@H](O)C(=O)N1CSC(C)(C)[C@H]1C(=O)NCc1ccccc1C` gave an inhibition of 96%. In addition, the selectivity ratio in [3] was 570. The CC50 in data set [5] came out at 16000 nM. In addition, in data set [6], the concentration giving a half-maximal response (EC50) came out at 28 nM. The molecule also yielded an IC50 against Protease of 0.086 nM.

In data set [2], `CC(=O)N[C@H](CS(=O)(=O)c1ccc(F)cc1)C(=O)N[C@@H](Cc1ccccc1)[C@H](O)C(=O)N1CSC(C)(C)[C@H]1C(=O)NCc1ccccc1C` yielded an inhibition of 79%. For the same molecule, the selectivity ratio in [3] was more than 270. Besides, the CC50 in data set [5] is more than 28000 nM. For the same molecule, the EC50 in [6] was found to be 105 nM. Besides, the 50% inhibitory concentration (IC50) at Protease is 0.27 nM.

For the molecule `CC(=O)N[C@H](CS(=O)(=O)c1ccc(Cl)cc1)C(=O)N[C@@H](Cc1ccccc1)[C@H](O)C(=O)N1CSC(C)(C)[C@H]1C(=O)NCc1ccccc1C`, the EC50 was found to be 9.6 nM in data set [7]; 27 nM in data set [8]; 1270 nM in data set [1]; 88 nM in [9]; 19 nM in data set [10]; 47 nM in data set [6]. This molecule yielded a half-maximal effective concentration (EC50) in data set [11] of 44 nM. Also, in [2], the inhibition came to 80%. For the same molecule, in data set [3], the selectivity ratio came to 380. Also, in [4], the “Ratio EC50” value is 0.11. Besides, half-maximal cytotoxicity in data set [5] (CC50) was put at 18000 nM. Also, the IC50 against Protease was 0.22 nM.

For the molecule `Cc1ccccc1CNC(=O)[C@H]1N(C(=O)[C@@H](O)[C@H](Cc2ccccc2)NC(=O)[C@@H](CS(=O)(=O)c2ccc(Cl)cc2)NS(C)(=O)=O)CSC1(C)C`, in data set [2], the inhibition came out at 95%. 0.11 nM corresponded to half-maximal inhibition against Protease (IC50).

Take `CC(=O)N[C@H](COCc1ccccc1)C(=O)N[C@@H](Cc1ccccc1)[C@H](O)C(=O)N1CSC(C)(C)[C@H]1C(=O)NCc1ccccc1C`: the EC50 was 6.5 nM in data set [7]; 20 nM in data set [8]; 278 nM in data set [1]; 23 nM in data set [9]; 44 nM in [10]; 21 nM in data set [6]. For the same molecule, the half-maximal effective concentration (EC50) in data set [11] worked out at 77 nM. In [2], this molecule came in with an inhibition of 64%. In [3], the selectivity ratio is more than 1400. For the same molecule, the “Ratio EC50” value in data set [4] is given as 0.28. The same molecule registered a CC50 in [5] of more than 30000 nM. The same molecule registered an IC50 against Protease of 0.39 nM.

`Cc1ccccc1CNC(=O)[C@H]1N(C(=O)[C@@H](O)[C@H](Cc2ccccc2)NC(=O)[C@@H](CS(=O)(=O)c2ccc3ccccc3c2)NS(C)(=O)=O)CSC1(C)C` gave an inhibition in data set [2] of 98%. The selectivity ratio in data set [3] came out at 230. In addition, the CC50 in [5] worked out at 19000 nM. In addition, the EC50 in data set [6] came to 81 nM. The molecule further gave an IC50 against Protease of 0.09 nM.

In data set [2], `Cc1ccccc1CNC(=O)[C@H]1N(C(=O)[C@@H](O)[C@H](Cc2ccccc2)NC(=O)[C@@H](CS(=O)(=O)c2cccc3ccccc23)NS(C)(=O)=O)CSC1(C)C` yielded an inhibition of 97%. Moreover, the selectivity ratio in data set [3] was 310. Also, in [5], the CC50 worked out at 19000 nM. For the same molecule, the 50% effective concentration (EC50) in [6] is 61 nM. The molecule further registered an IC50 on Protease of 0.083 nM.

For `COc1ccc(CSC[C@@H](NS(C)(=O)=O)C(=O)N[C@@H](Cc2ccccc2)[C@H](O)C(=O)N2CSC(C)(C)[C@H]2C(=O)NCc2ccccc2C)cc1`, the EC50 in data set [7] was 0.67 nM; in data set [8], 9.4 nM; in [1], 94 nM; in [9], 16 nM; in data set [10], 23 nM; in data set [6] it was 9.3 nM. The molecule further had an EC50 in [11] of 20 nM. In addition, the inhibition in [2] came out at 77%. For the same molecule, the selectivity ratio in data set [3] amounted to 1100. Moreover, the “Ratio EC50” value in [4] stood at 0.04. The CC50 in data set [5] stood at 10000 nM. On Protease, it took 0.26 nM to reach half-maximal inhibition (IC50).

`CC(=O)N[C@H](CS(=O)(=O)c1cccc2ccccc12)C(=O)N[C@@H](Cc1ccccc1)[C@H](O)C(=O)N1CSC(C)(C)[C@H]1C(=O)NCc1ccccc1C` had an inhibition in [2] of 97%. Also, in data set [3], the selectivity ratio turned out to be 400. This molecule had a CC50 in data set [5] of 16000 nM. Also, in data set [6], the concentration for a half-maximal effect (EC50) came to 40 nM. On Protease, this molecule yielded an IC50 of 0.09 nM.

`Cc1ccccc1CNC(=O)[C@H]1N(C(=O)[C@@H](O)[C@H](Cc2ccccc2)NC(=O)[C@@H](COCc2ccccc2)NS(C)(=O)=O)CSC1(C)C`: the EC50 in [7] stood at 2.3 nM; in data set [8] it was 20 nM; in [1] it was 90 nM; in data set [9], 22 nM; in data set [10] it was 92 nM; in [6] it was 20 nM. For the same molecule, in [11], the EC50 came to 90 nM. The inhibition in data set [2] was 59%. The selectivity ratio in data set [3] was found to be 850. Further, the “Ratio EC50” value in data set [4] amounted to 0.1. The 50% cytotoxic concentration (CC50) in [5] was 17000 nM. For the same molecule, the IC50 against Protease stood at 0.56 nM.

In the case of `CC(=O)N[C@H](CSc1cccc2ccccc12)C(=O)N[C@@H](Cc1ccccc1)[C@H](O)C(=O)N1CSC(C)(C)[C@H]1C(=O)NCc1ccccc1C`, the EC50 in data set [7] is 6.3 nM; in data set [8], 14 nM; in data set [1], 401 nM; in [9], 20 nM; in data set [10], 52 nM; in data set [6] it was 17 nM. This molecule displayed an EC50 in [11] of 70 nM. In addition, the inhibition in data set [2] came to 68%. In data set [3], the selectivity ratio came out at 470. In addition, the “Ratio EC50” value in data set [4] turned out to be 0.32. The midpoint of cytotoxicity in data set [5], the CC50, lay at 8000 nM.
